In ChEMBL document CHEMBL4513216, “Probing the Open Global Health Chemical Diversity Library for Multistage-Active Starting Points for Next-Generation Antimalarials” (ACS Infect Dis, 2020):

Assay: Toxicity liver stage against HepG2, at 10uM
Type: cell-based
Parameters: test concentration 10 uM, cell line HepG2-A16-CD81EGFP
Settings: human, HepG2-A16-CD81EGFP cells; read-out: INHIBITION
Outline: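 Uninfected HepG2-A16-CD81EGFP cells, 3 × 10^3 per well, 1536-well, plated on prespotted compound at 10 μM final, parasite-free screening media added to match infected plates; puromycin 10 μM positive, DMSO 0.5% negative; run in parallel with 48 h PbLuc assay at 37 °C, 5% CO2; viability by CellTiter-Glo luminescence, normalized to controls.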

Row | Structure (SMILES) | cytotoxicity at 10 µM [%]
1 | CCN(Cc1cnc(-c2ccccn2)nc1)C1CCS(=O)(=O)C1 (stereo not drawn) | -5.24
2 | Cc1noc(C)c1CNC(=O)N1CCCC(C)CC1 (stereo not drawn) | -7.31
3 | Cc1cccc(CN(Cc2cccnc2)C2CC(C)(C)NC(C)(C)C2)n1 | -5.11
4 | CN1C(=O)CCCC12CCCN(Cc1nccs1)C2 (stereo not drawn) | 11.4
5 | CC(=O)c1cc(CN2C[C@@H](CN3CCC(O)CC3)[C@@H](CO)C2)n(C)c1 | 7.58
6 | CCc1nc(C2CCCN2Cc2ccn(C)c(=O)c2)no1 (stereo not drawn) | -4.25
7 | COc1cccn(CC(=O)N(C)CCCOc2c(C)cccc2C)c1=O | 5.27
8 | OC(COCc1cccs1)Cn1cc(-n2cccc2)cn1 (stereo not drawn) | 0.12
9 | CO[C@H]1C[C@@H](O)C12CCN(CCOc1ccc(Cl)cc1)CC2 | -9.66
10 | O=C(NC1CCCOc2cc(Cl)ccc21)c1ccc(=O)[nH]n1 (stereo not drawn) | 1.5
11 | CSc1ccc(NCc2csc(CS(C)(=O)=O)n2)cc1F | -9.99
12 | Cn1cc(C(O)CNC(=O)c2cc(Br)ccc2Cl)cn1 (stereo not drawn) | 2.06
13 | CNC(=O)CN1CCC(CN(C)Cc2ccccc2N(C)C)CC1 | -6.23
14 | Cc1n[nH]c(CN2CCN(CC3CC3)[C@@H]3CS(=O)(=O)C[C@@H]32)n1 | -15.8
15 | COCCNc1nnc(-c2ccccn2)s1 | 6.1
16 | CN(C)c1cncc(C2CCN(CCO)CC2)n1 | 3.29
17 | COCCN1CCC(CN(C)c2ncnc3c2c(C)nn3C)C1 (stereo not drawn) | -5.16
18 | CCOCCN1CCN(Cc2nc(C)no2)CC1CC (stereo not drawn) | 13.1
19 | CCS(=O)(=O)N(C)CCCNCc1c(C)nn(C)c1N(C)C | -8.72
20 | NC(=O)CN1CCCN(C(=O)Cc2cccc(C(F)(F)F)c2)CC1 | -3.05
21 | CS(=O)(=O)NCC1CCCN(C(=O)Nc2ccccc2N2CCCC2)C1 (stereo not drawn) | -139
22 | Cc1noc(C)c1CN1Cc2cnn(C)c2C(COCC2CC2)C1 (stereo not drawn) | -76.5
23 | CCS(=O)(=O)N1CC[C@]2(C[C@@H](OCC3CC3)CO2)C1 | -15.6

Row | Structure (SMILES) | cytotoxicity at 10 µM [%]
24 | c1ccc(-n2ccc(CN3CCOC(Cn4cncn4)C3)n2)cc1 (stereo not drawn) | 0.561
25 | Cc1ncccc1C(=O)Nc1cccc2c1C(=O)NC2 | 1.85
26 | Cc1ccc(Cn2c(=O)[nH]c3cccnc3c2=O)cc1 | 1.61
27 | Nc1nccnc1C(=O)NCCCNc1ccc(C(F)(F)F)cn1 | -8.16
28 | CCn1nc2c(cc1=O)CN(c1ncnc3ccsc13)CC2 | 49.6
29 | O=C(Cc1cccs1)N1CCn2cc(Cn3cccn3)nc2C1 | -77.9
30 | O=C(NC1CC1)C1CCc2nnc(C3CC3)n21 (stereo not drawn) | 11.2
31 | c1coc(CN2CCc3nnc(COc4cncnc4)n3CC2)c1 | 4.15
32 | Cc1nn(CCO)c(C)c1CNC1CCc2c(F)cccc21 (stereo not drawn) | 4.59
33 | O=C(NCC1CCCCO1)c1ccc(-c2cccs2)[nH]c1=O (stereo not drawn) | -7.03
34 | CCc1cnc(N)nc1NCCC(=O)NC1CCCCC1 | -42.1
35 | Cc1ccc([C@@H]2CN(S(=O)(=O)c3ccccc3)C[C@H]2N(C)C)cc1 | -4.44
36 | Fc1ccc(CN2CCC3(CC2)CCN(Cc2nccs2)CC3)cc1 | 4.92
37 | COc1cc2c(cc1OC)CN(C(=O)NC(C)c1nncn1C)CC2 (stereo not drawn) | -4.54
38 | CCOCC1CN(C(=O)c2ccncn2)Cc2cnn(CC)c21 (stereo not drawn) | -68.3
39 | CNC(=O)NC(=O)CSC(C)c1ccccc1F (stereo not drawn) | -14.4
40 | CSc1ccc(C(=O)C2CCCN(C(=O)CCCn3cncn3)C2)cc1 (stereo not drawn) | 6.26
41 | Cc1cnn(CC2CCCN2CCCS(=O)(=O)N(C)C)c1 (stereo not drawn) | -7.45
42 | Cc1ccc2c(c1)nc1n2[C@@H](CNC(=O)c2cncnc2)COC1 | 5.6
43 | CCCc1nnc(N2CCC(N3CCCCCC3)CC2)o1 | -15.3
44 | O=C(c1cnc(Cc2c(Cl)cccc2Cl)nc1O)N1CCNCC1 | -3.01
45 | Cc1ccc(C2(O)CCN(C(=O)Cn3cc(C)c(=O)[nH]c3=O)CC2)nc1 | -7.22
46 | COCCc1noc(C2CCCN(c3nc(N)nc4c3CCCC4)C2)n1 (stereo not drawn) | 48.1

Row | Structure (SMILES) | cytotoxicity at 10 µM [%]
47 | CN1CCN(Cc2cnc3n2CCN(C(=O)c2ccccn2)C3)CC1 | -88.7
48 | O=C(C1CN(c2ncc(F)cn2)CC12CCOCC2)N1CCOCC1 (stereo not drawn) | 13.6
49 | c1nc(N2CCCC2)cnc1C1CCNCC1 | -3.87
50 | CCOCCOC(C)C(=O)Nc1ccc2c(ccn2CC)c1 (stereo not drawn) | 3.99
51 | CCN1C(=O)CCCC12CCCN(C(=O)c1ccncc1F)C2 (stereo not drawn) | -3.27
52 | O=C(CN1CCCC(c2noc(C3CC3)n2)C1)N1CCCC1 (stereo not drawn) | 1.87
53 | CN1CCN(c2nc(O)c3c(-c4ccccn4)ccnc3n2)CC1 | -6.6
54 | COc1cc(C)ccc1S(=O)(=O)N[C@H]1CN(C(C)=O)C[C@@H]1C1CC1 | 5.71
55 | CCn1nc(C)c(CN2CCC(c3ccc(C(=O)O)cc3)C2)c1C (stereo not drawn) | 4.22
56 | O=C(NCCOc1ncc(Cl)cc1Cl)c1ccncc1 | 7.18
57 | COc1c(CNCc2cccc(CN3CCOCC3)c2)c(C)nn1C | 11.1
58 | CCC1CCCCCN1C(=O)c1nnc2ccccc2c1N (stereo not drawn) | 7.85
59 | CC(C)COCC(NC(=O)c1cnccn1)c1ccco1 (stereo not drawn) | -13.8
60 | O=C(Nc1cnn(CCN2CCOCC2)c1)c1ccccn1 | -14.5
61 | O=C(COCC1CCCO1)N1CCCN(Cc2ccccc2F)CC1 (stereo not drawn) | 2.86
62 | CCOC(=O)[C@H]1CNC[C@@H]1C(F)(F)F | 7.06
63 | Cc1cc(C(F)(F)F)nc(CCNC(C)Cn2cncn2)n1 (stereo not drawn) | 12
64 | c1cnn(Cc2cn3c(n2)CN(Cc2nccs2)CC3)c1 | 2.76
65 | Cc1cccc(C(=O)NCc2cccnc2N(C)C)n1 | 0.72
66 | c1csc(-c2cc(CN3CCN(c4cnccn4)CC3)no2)c1 | -0.523
67 | CCn1cc(CN2CCCN(C(=O)CCc3nccs3)CC2)cn1 | -2.53
68 | CC(C)(C)C(O)CN1CCN(CC(=O)NC(C2CC2)C2CC2)CC1 (stereo not drawn) | 3.51
69 | O=C(NCC(O)c1ccc(F)cc1)C1CCN(C2CCCCC2)CC1 (stereo not drawn) | 5.67

Row | Structure (SMILES) | cytotoxicity at 10 µM [%]
70 | COC(=O)N1CCC(CNC(=O)C2CCN(S(C)(=O)=O)CC2)CC1 | -2.72
71 | OCC1CCCCN1c1ccc(-c2nc(-c3ccccc3F)no2)cn1 (stereo not drawn) | 51.2
72 | O=C(CCCc1ccc(F)cc1)N1C[C@@H](CN2CCOCC2)[C@@H](CO)C1 | -11.8
73 | CCN1Cc2cc(F)ccc2N(C(C)=O)CCC1=O | -4.78
74 | COc1cccc(OCC2CCCN(C(=O)c3cnn(C)c3)C2)c1 (stereo not drawn) | -21.4
75 | Cc1cnc(N2C[C@H]3C[C@H](C(=O)N4CCN(C)CC4)N(C)[C@H]3C2)nc1 | -135
76 | Cc1cc(C2CCNCC2)nc(-c2ccsc2)n1 | -1.97
77 | CN(Cc1ccccc1)c1ncccc1CNC1CCC1 | 13.5
78 | Cc1nccc(C2CN(C(=O)c3cncnc3)C2)n1 | -2.46
79 | COc1ccccc1NC(=O)NCc1cn[nH]c1 | 16.9
80 | CCn1ccnc1CN1C[C@@H](NC(=O)C2CC2)[C@H](c2ccc(C)cc2)C1 | 2.63
81 | OC(COc1ccccc1)CN1CCc2c(ncn2C2CC2)C1 (stereo not drawn) | 2.48
82 | O=C(NCCCF)Nc1ccc2nc(N3CCOCC3)oc2c1 | 2.77
83 | CCCC(C#N)NC(=O)c1sccc1CC (stereo not drawn) | 12.7
84 | Cc1noc([C@@H]2C[C@H]3CN(Cc4ccc5c(c4)OCO5)C[C@H]3O2)n1 | -113
85 | Cc1nccn1-c1ccc(NC(=O)C2CCCN2Cc2ccoc2)cc1 (stereo not drawn) | 0.184
86 | O=C(CCc1cc2n(n1)CCCNC2)N1CCSCC1 | 8.55
87 | O=C(NC1=NCCCN1c1ccc(Cl)cc1)c1cccc(Cl)c1 | -17.5
88 | CN(C)CCNC(=O)Nc1cccc(C[S+]([O-])Cc2ccccc2)c1 (stereo not drawn) | 6.59
89 | COc1ccc(CNCc2ccnc(N3CCOCC3)c2)cc1OC | 1.64
90 | Cn1cc(CN2CCc3c(COCC4CC4)cncc3C2)cn1 | -6.33
91 | Cc1nnc(CN(C)C2CCCN(Cc3noc(C4CC4)n3)C2)o1 (stereo not drawn) | -2.51
92 | CCn1ccnc1CN1CCN(Cc2cnc(C)cn2)CC1C (stereo not drawn) | -2.76

Row | Structure (SMILES) | cytotoxicity at 10 µM [%]
93 | N#Cc1cnc(NC2CCN(C(=O)C3CC3)CC2)c(Cl)c1 | -7.32
94 | O=C1CNc2ncnc(Nc3cnn(Cc4ccccc4)c3)c2N1 | 7.38
95 | Cc1ccc(S(=O)(=O)NCc2[nH]ncc2Br)cc1C | 5.23
96 | OCC1CCCN1c1cc(NCCc2nccs2)ncn1 (stereo not drawn) | 4.58
97 | CNS(=O)(=O)c1ccc(CNC(=O)C2CN(C)CCO2)cc1 (stereo not drawn) | -14.1
98 | CNC(=O)CN1C(=O)CCC12CCCN(Cc1cccc(F)c1)C2 (stereo not drawn) | -5.51
99 | CCn1ccnc1CN1CCCN(C(=O)C2(C#N)CCCCC2)CC1 | 3.75
100 | CC(=O)NCCNC(=O)c1cccc(Cn2nc(C)cc2C)c1 | -10.3
101 | COc1ncccc1C(=O)N1CCC(c2nc3c(C)cccc3[nH]2)CC1 | 11.7
102 | N#Cc1cc(F)c(NCCc2ccc(F)cc2)c(F)c1 | -60.3
103 | CC(=O)N1CCC(c2nnc3ccc(C(=O)NCC(C)C)cn23)C1 (stereo not drawn) | -108
104 | COC(=O)[C@H](C)NC(=O)Cc1c(C)nc2c(c1C)c(=O)[nH]n2C | 10.7
105 | CC(=O)N1[C@H](CN(C)C)C[C@@H]2CN(C(=O)c3cccn3C)CC[C@@H]21 | 2.53
106 | N#Cc1cc(NC(=O)c2ccccc2)ccc1N1CCC(O)CC1 | -9.55
107 | Cc1cc(N2CCN(Cc3ccsc3)C(CCO)C2)nc(N)n1 (stereo not drawn) | -7.3
108 | O=S(=O)(NCCSc1nncn1C1CC1)c1ccccc1 | -14.1
109 | O=c1cc(CN(CCO)C2CC2)nc2ccc(Br)cn12 | 12.5
110 | CC(=O)N1CCC(Cc2cnc(-c3c(C)n[nH]c3C)cn2)CC1 | -21.7
111 | CC(C)c1nccn1-c1cccc(C2CCCN2S(=O)(=O)N(C)C)n1 (stereo not drawn) | 4.26
112 | CC(C)c1nc(C2CCCN(C(=O)CCc3cscn3)C2)no1 (stereo not drawn) | -17.2
113 | CC(C)Cn1cnc(S(=O)(=O)Nc2cccnc2-n2cccn2)c1 | -1.75
